AHR activator: human AHR activation. P35869. AHR-responsive luciferase reporter cells, luminescence. activation, % at 5 µM. hit rate 2.5% among 320,000. AID 2796; in the data active = activation above about 47%
Target sequence (P35869 whole entry, looked up): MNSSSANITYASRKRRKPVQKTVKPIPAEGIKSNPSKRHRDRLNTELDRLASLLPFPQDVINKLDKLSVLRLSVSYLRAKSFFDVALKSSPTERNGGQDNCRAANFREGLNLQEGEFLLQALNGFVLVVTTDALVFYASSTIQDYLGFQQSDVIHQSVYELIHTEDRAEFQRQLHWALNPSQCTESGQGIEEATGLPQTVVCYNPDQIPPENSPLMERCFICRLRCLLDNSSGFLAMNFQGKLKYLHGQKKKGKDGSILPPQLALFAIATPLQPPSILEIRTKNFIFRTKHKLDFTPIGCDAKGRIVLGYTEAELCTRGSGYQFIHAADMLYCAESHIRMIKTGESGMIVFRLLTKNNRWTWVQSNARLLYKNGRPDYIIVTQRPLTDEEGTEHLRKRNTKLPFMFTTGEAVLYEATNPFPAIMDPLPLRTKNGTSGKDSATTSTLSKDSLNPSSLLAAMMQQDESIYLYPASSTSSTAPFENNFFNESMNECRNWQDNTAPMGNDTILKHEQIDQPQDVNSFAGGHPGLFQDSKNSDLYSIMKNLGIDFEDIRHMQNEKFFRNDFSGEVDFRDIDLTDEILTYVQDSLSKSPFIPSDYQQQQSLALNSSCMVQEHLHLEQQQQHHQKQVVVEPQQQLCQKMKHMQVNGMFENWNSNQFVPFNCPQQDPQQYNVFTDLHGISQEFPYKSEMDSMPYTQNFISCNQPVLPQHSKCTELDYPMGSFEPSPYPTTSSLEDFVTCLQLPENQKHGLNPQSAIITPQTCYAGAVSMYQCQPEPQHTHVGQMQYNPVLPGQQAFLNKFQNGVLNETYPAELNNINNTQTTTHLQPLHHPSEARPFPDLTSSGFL
H9c2 TAG inh: triacylglycerol accumulation inhibition | hit rate 0.66% among 230,000 | inhibition, % at 12.5 µM | H9c2 cells, Nile Red lipid (TAG) fluorescence; cells loaded with 200 µM oleic acid;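 active = pattern-corrected inhibition of lipid staining of at least 50% with the nuclear-stain viability signal not falling by more than 50%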
Efflux pump inh: inhibitors of Candida antifungal efflux pumps expressed in yeast; S. cerevisiae Candida pump triplex, Nile Red efflux; inhibition, % at 10 µM; hit rate 0.44% among 330,000; AID 485275;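 active = plate passing quality check with inhibition over a set limit, or well fluorescence over plate mean plus 4 SD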;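 also: Nile Red retained in pooled yeast measured as flow cytometry median fluorescence; higher means more Nile Red kept so more efflux inhibition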
SMARCA2 act: activators of SMARCA2 function | MG213 cells, MMTV-luciferase reporter, dexamethasone, overnight | AID 652017 | hit rate 1% among 370,000 | activation, % at 9.1 µM; in the data active = activation above about 7.8%
Tb MetRS inh: blocks T. brucei methionyl-tRNA synthetase activity | purified T. brucei MetRS, ATP depletion, Kinase-Glo luminescence | inhibition, % at 11.9 µM | hit rate 0.4% among 360,000 | AID 624268;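 active = inhibition above a per-plate cutoff of the control wells' mean inhibition plus 3 SD, cut at about 5.5% in these data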
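Assay system: T. brucei methionyl-tRNA synthetase, purified | Medium: HEPES buffer with MgCl2, KCl, DTT, spermine, BSA, pyrophosphatase | Compound: 11.9 µM single point | Incubation: 15 min enzyme-compound preincubation, 2 h reaction, 10 min detection, 25 °C | Measured by: Kinase-Glo luciferase luminescence reporting remaining unconsumed ATP | Measure: % inhibition normalized to control-well medians | Replication: Singlicate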
SMARCA2 act conf: SMARCA2 activation, confirmation screen. shares compounds with SMARCA2 act. MG213 cells, MMTV-luciferase with dexamethasone, luminescence, overnight; MG213 cells expressing E1A, Rb sequestered; DMSO wells 0%, reference activator 100%. activation, % at 9.1 µM. hit rate 30% among 3,500;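 active = activation above its plate's cutoff, the mean activation of tested wells plus 3 SD, cut at about 7.9% in these data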
VP16 Luc act: counter-screen for SMARCA2 activators: GAL4-VP16 luciferase reporter activation; shares compounds with SMARCA2 act; HEK293 GAL4-VP16 pG5luc reporter, luciferase luminescence; scaled: DMSO wells 0%, SAHA wells 100%; activation, % at 9.1 µM; hit rate 41% among 3,500; AID 686939;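 active = activation above the solvent-only control well mean plus 3 SD, averaged across control plates, cut at about 5.2% in these data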
A number is an active result; . = inactive; / = no result given. Sampled rows, rich in hits. Any-hit rate of the full collection: about 4.1%.

SMILES | AHR activator | H9c2 TAG inh | Efflux pump inh | SMARCA2 act | Tb MetRS inh | SMARCA2 act conf | VP16 Luc act
COC(=O)[C@]12C[C@H](CC(=O)N3CCSCC3)C(=O)N(Cc3ccccc3)C1=C[C@H](C(C)(C)C)O[C@@H]2C | / | / | / | . | / | / | /
C=CCN=c1sc(C(=O)OC)cc(=O)n1CC=C | . | / | . | . | . | / | /
COC(=O)c1cc(C)oc1C | / | / | / | . | / | / | /
CCS(=O)(=O)c1ccc(O)c(NC(=O)COc2ccc(OC)cc2)c1 | . | . | . | 8.1 | . | . | .
C=CCCC1CN(Cc2ccc(OC)cc2)S(=O)(=O)c2c(Oc3cc(C)c(C)c(C)c3)cccc2O1 (stereo not drawn) | / | / | / | . | / | / | /
CC(C(=O)OCC(=O)c1c(N)n(C)c(=O)n(C)c1=O)N1C(=O)c2ccccc2C1=O (stereo not drawn) | . | / | . | 10 | . | . | .
C[C@@H]1OC(C2CCCCC2)N(C)[C@H]2C[C@H]3c4[nH]c5cccc(-c6ccccc6)c5c4CCN3C(=O)[C@@H]12 (stereo partly drawn) | / | / | / | . | / | / | /
CCN(CC)CCCNC(=O)CC1Oc2ccccc2NC1=O (stereo not drawn) | / | / | / | . | / | / | /
COC(=O)c1ccc(COc2ccccc2/C=C(\C#N)C(=O)Nc2ccc(C)cc2)cc1 | . | / | . | 8.2 | . | . | 14.4
Cc1nc(-c2cc(C#N)c(Sc3ccc(Cl)cc3Cl)nc2C)cs1 | . | . | . | 10.2 | . | . | .
CC(=O)Nc1ccc2c(c1)ncn2-c1ccccc1 | . | . | . | 11.6 | . | 15.7 | 7.3
Brc1ccc2nc(-c3ccco3)c(Cc3ccccc3)n2c1 | / | / | / | 10.3 | . | . | .
COc1ccc(-c2c(C)nc3c(-c4ccccn4)cnn3c2N)cc1 | / | / | . | . | . | / | /
Cc1cc(N2CCCC2)nc2ccc(NC(=S)NCCCN3CCC(C)CC3)cc12 | . | . | . | 11.7 | . | 18.7 | .
c1ccc2c(c1)Cc1cc3ccccc3nc1-2 | . | / | . | 8.8 | . | 12.8 | 10.5
COC(=O)c1cc2c(c3c4cc(C)ccc4n(S(=O)(=O)c4ccc(OC)cc4)c13)C(=O)N(Cc1ccccc1)C2 | / | / | / | . | / | / | /
COc1cc(/C=C2\CC/C(=C\c3cc(OC)c(O)c(OC)c3)C2=O)cc(OC)c1O | . | . | . | 11 | . | 34 | .
O=S(=O)(Nc1nc2ccccc2nc1N1CCc2ccccc2C1)c1ccc(Cl)cc1 | 63 | / | . | 9.0 | . | . | .
C=CCNC(=O)COc1ccccc1C#N | . | . | . | . | . | / | /
O=C(c1ccco1)N1CCN(Cc2ccccc2F)CC1 | . | . | . | . | . | / | /
Cc1ccc(C(=O)OCC(=O)NC(C)C)cc1S(=O)(=O)N1CCOCC1 | . | . | . | . | . | / | /
C/C(=N\N1C(=O)c2ccccc2NC1c1ccccc1)c1ccccc1O (stereo not drawn) | . | . | . | 9.9 | . | . | 5.7
Cc1nc2c(OCc3ccc(Cl)cc3)cccn2c1N(C)C(=O)CCC1CCCC1 | / | . | / | 8.3 | . | . | .
CC(C)C[C@@H](CNCC(=O)[C@H](Cc1ccccc1)NC(=O)c1[nH]cnc1C(=O)N[C@@H](C)CN)NC(=O)c1nc[nH]c1C(=O)N[C@@H](CC(=O)O)C(=O)O | / | . | / | . | . | / | /
CN(C)c1ccc(/C=C2\CCCc3c2nc2ccccc2c3C(=O)O)cc1 | . | / | . | 9.6 | . | . | 5.5
SMILES | AHR activator | H9c2 TAG inh | Efflux pump inh | SMARCA2 act | Tb MetRS inh | SMARCA2 act conf | VP16 Luc act
Cn1cccc1/C=N/N1CCN(Cc2ccccc2)CC1 | . | . | . | 16.3 | . | . | .
Cc1cc(=O)[nH]c(SCc2cn3ccccc3n2)n1 | . | . | . | . | . | / | /
CC(=O)Nc1ccc2c(c1)c1ccccc1n2C(C)=O | . | / | . | . | . | / | /
Cc1oc(-c2ccccc2)cc1C(=O)NCc1ccncc1 | . | . | . | . | . | / | /
COC(=O)[C@H](C(C)C)N(CCCc1cn(CC2CCCCC2)nn1)S(=O)(=O)c1ccc(F)cc1Br | / | / | / | . | / | / | /
CCOc1ccc(CCNC(=O)COC(=O)c2cccc(N(C)C)c2)cc1OCC | . | . | . | 8.1 | . | . | 8.7
CC1CN(S(=O)(=O)c2cccc(C(=O)NN3CCN(C)CC3)c2)CC(C)O1 (stereo not drawn) | . | / | . | 9.1 | . | . | .
O=C(/C=C\c1ccc(-c2ccccc2)o1)c1ccccc1 | . | / | . | 8.2 | . | 16.1 | 8.1
COc1cccc2c(=O)c(C(=O)NCCc3ccccc3)c[nH]c12 | / | / | / | . | . | / | /
Cc1cccn2cc(-c3cccc(NC(=O)c4cccs4)c3)nc12 | . | . | . | 9.4 | . | . | .
COCCCNc1ccn2nc(-c3ccccc3)cc2n1 | / | . | / | . | . | / | /
O=C(CC1CCCC1)N[C@@H](Cc1cccnc1)C(=O)N1CCC[C@H]1C(=O)NCCc1ccccc1Cl | / | / | / | . | / | / | /
COc1cc(NC(=O)CSc2cc(C)c3cc(C)cc(C)c3n2)c(C(=O)O)cc1OC | . | . | . | 8.4 | . | . | .
Cc1ccc(C2/C(=C(\O)c3cnn(-c4ccccc4)c3C)C(=O)C(=O)N2CCN(C)C)o1 (stereo not drawn) | . | . | . | . | . | / | /
S=c1[nH]nc(CCc2nc3ccccc3[nH]2)n1-c1ccccc1 | . | / | . | . | . | / | /
O=c1[nH]c(Nc2ccccc2)cc2cc(Br)ccc12 | . | . | . | . | . | / | /
Cc1ccc(OCc2nnc(SCC(=O)Nc3cccc4ccccc34)n2Cc2ccco2)cc1 | / | / | / | . | / | / | /
C/C(N)=C(/C#N)C(=O)CSc1cc(C)c2cc(C)cc(C)c2n1 | . | . | . | 8.5 | . | . | .
COc1ccccc1NC(=O)CCN1C(=O)c2ccccc2C1=O | . | / | . | 9.5 | . | . | .
CCN(CC)CCCNc1ccc2ncn3c4ccc(O)cc4c(=O)c1c23 | / | . | / | 8.1 | . | 34.2 | .
Cc1ccc(NC(=O)C2CCCN2S(=O)(=O)c2cccnc2)c(C)c1 (stereo not drawn) | / | / | / | . | / | / | /
CN(CCc1ccccn1)C(=O)c1cccnc1Oc1ccccc1 | . | . | . | 12 | . | . | .
CC(=O)OCCCN1C(=O)CCC12CCC(C)CC2 (stereo not drawn) | / | / | / | . | / | / | /
CCOC(=O)c1c(NC(=O)COC(=O)CCCOc2ccc(OC)cc2)sc(C(=O)N(C)C)c1C | / | . | / | 8.3 | . | . | .
c1nc(NCC2CCCO2)c2[nH]cnc2n1 (stereo not drawn) | . | / | . | . | . | / | /
CCc1c(-c2cccc(OC)c2)ncn1CCc1ccccc1OC | / | / | / | . | / | / | /
O=C(Cn1ncc(Cl)c(Cl)c1=O)NCC1CCCCC1 | . | / | . | 13.5 | . | . | .
CC(C)=CCN1C(=O)[C@]2(OCCC=C[C@H]2C)c2c(Br)cccc21 | / | / | / | . | / | / | /
O/N=C\c1ccc(-c2ccccc2)o1 | . | / | . | 9.5 | . | . | .
CCN(CC)S(=O)(=O)c1ccc(NC(=O)CCC2CCCCC2)cc1 | . | . | . | 9.4 | . | . | .

High-throughput results (PubChem BioAssay)
